Screens as filed in PubChem BioAssay.
PfM18AAP inh-1 = PfM18AAP enzyme inhibition. recombinant PfM18AAP, H-Glu-NHMec fluorogenic cleavage. inhibition, % at 7.35 µM. hit rate 1.2% among 290,000;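 active = inhibition above the campaign mean inhibition over all tested compounds plus 3 SD, cut at about 28% in these data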
NRP1-CendR mod = alters CendR peptide binding to human NRP-1; O14786; FAM-RPARPAR peptide binding to NRP-1, fluorescence polarization; inhibition, % at 25 µM; hit rate 0.85% among 360,000;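 active = inhibition or corrected inhibition above about 18%, plus a signal ratio from 0.5 to 1.5, limit read from the data, passing the limit was not always enough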
Hep lipid drop = modulators of hepatic lipid droplet formation; hit rate 0.4% among 240,000; inhibition, % at 6.5 µM; AML12 mouse hepatocytes, oleate lipid droplets, BODIPY imaging;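 active = lipid droplet intensity inhibited by at least 50%, with more than 500 cells counted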
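Material: mouse AML12 hepatocyte cell line, fixed after treatment; Timing: compound with oleate, overnight; Technique: high-content imaging of BODIPY-stained droplets and DAPI nuclei; Probe or stimulus: oleate, 100 µM final; Dosing: compound at 6.5 µM only.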
Arr AP2 block = human beta-arrestin and AP2 interaction inhibition. FITC-arrestin peptide / GST-AP2 beads, flow cytometry; AP2 beta2 appendage carries R879A mutation. hit rate 0.31% among 340,000. inhibition, % at 10 µM;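 active = inhibition above a set limit, near 3 SD of compounds lacking own fluorescence, cut at about 54% in these data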
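System: GST-AP2 R879A glutathione beads | Also added: FITC-arrestin peptide, 50 nM | Times: 12 min plus 1 h, RT | Signal: Bead flow cytometry, FITC channel | Buffer or medium: PBS with 0.05% Tween 20 and 0.1% BSA | Read-out basis: Percent drop in bead-associated FITC signal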
HTR2A ag = activates the mouse 5-HT2A serotonin receptor; P35363; CHO-K1 mHTR2A beta-arrestin complementation, luminescence; percent of 30 µM serotonin response; activation, % at 7.6 µM; hit rate 0.66% among 360,000; AID 624169;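 active = activation above a run cutoff, the mean activation of all tested compounds plus 3 SD, cut at about 14% in these data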
Target sequence (P35363 whole entry, looked up): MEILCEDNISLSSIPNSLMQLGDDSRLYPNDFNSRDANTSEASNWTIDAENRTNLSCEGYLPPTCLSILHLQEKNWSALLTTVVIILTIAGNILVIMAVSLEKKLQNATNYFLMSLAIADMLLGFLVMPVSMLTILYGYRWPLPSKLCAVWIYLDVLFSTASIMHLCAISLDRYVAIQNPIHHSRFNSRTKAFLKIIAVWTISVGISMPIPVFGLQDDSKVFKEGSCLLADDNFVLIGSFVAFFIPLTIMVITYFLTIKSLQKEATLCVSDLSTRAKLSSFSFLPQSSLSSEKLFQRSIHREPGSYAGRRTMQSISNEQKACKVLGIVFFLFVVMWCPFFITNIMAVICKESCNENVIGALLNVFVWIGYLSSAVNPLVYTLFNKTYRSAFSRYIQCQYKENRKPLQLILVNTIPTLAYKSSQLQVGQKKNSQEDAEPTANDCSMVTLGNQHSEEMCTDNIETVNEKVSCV
HGIII-sPLA2 inh = Blocks human group III sPLA2 activity. QFRET BODIPY PC-A2 liposome hydrolysis, fluorescence. inhibition, % at 12.2 µM. hit rate 0.56% among 370,000. AID 743126;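 active = inhibition above mean plus 3 SD of compounds lying within the high and low control bounds, cut at about 19% in these data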
PfM18AAP inh-2 = confirmation of Plasmodium falciparum M18 aspartyl aminopeptidase inhibitors; shares compounds with PfM18AAP inh-1; recombinant PfM18AAP, H-Glu-NHMec fluorogenic cleavage; inhibition, % at 7.35 µM; hit rate 28% among 2,400; AID 2170;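 active = mean inhibition over replicate wells above the hit cutoff set for the earlier primary screen, cut at about 29% in these data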
CTSL1 counter = counter-screen for PFM18AAP inhibitors: confirmation of human cathepsin L inhibitors. shares compounds with PfM18AAP inh-1. purified cathepsin L1, Z-Leu-Arg-MCA fluorescence. inhibition, % at 5.96 µM. 2,400 tested, under 10 active;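 active = average inhibition across replicates above the hit cutoff set in the earlier primary screen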
MOR ag counter = activates human mu opioid receptor in HTR2A counterscreen; shares compounds with HTR2A ag; U2OS OPRM1 beta-arrestin PathHunter, luminescence; DMSO 0%, DAMGO 9.3 µM 100%; activation, % at 9.3 µM; hit rate 5.3% among 2,300;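 active = mean activation above the mean of DMSO-only wells plus 3 SD, cut at about 0.5% in these data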
HTR2A ag conf = confirmation of mouse HTR2A serotonin receptor agonists | shares compounds with HTR2A ag | CHO-K1 PathHunter beta-arrestin recruitment, luminescence; DMSO 0%, 30 µM serotonin 100% | activation, % at 7.6 µM | hit rate 19% among 2,300 | AID 624381;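 active = mean activation across triplicates above the hit threshold derived in the original primary screen, cut at about 15% in these data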
hGIII sPLA2 conf = human GIII-sPLA2 inhibition, confirmation. shares compounds with HGIII-sPLA2 inh. hit rate 34% among 2,000. recombinant hGIII-sPLA2, BODIPY PC-A2 QFRET fluorescence. inhibition, % at 12.2 µM. AID 743280;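 active = mean inhibition across triplicates above the hit cutoff set in the earlier primary screen, cut at about 19% in these data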
BODIPY interf = 535nm fluorescence interference, HGIII-sPLA2 counter-screen | inhibition, % at 12.2 µM | AID 743282 | BODIPY FL product fluorescence interference, QFRET | shares compounds with HGIII-sPLA2 inh | hit rate 8.5% among 2,000;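 active = average inhibition above the solvent-only control mean plus 3 SD, cut at about 6% in these data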
535nm interf DR = 535nm optical interference dose response, HGIII-sPLA2 counter-screen; shares compounds with HGIII-sPLA2 inh; BODIPY FL product fluorescence interference, cell-free; IC50, µM; 240 tested, under 10 active;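 active = IC50 at or below 10 µM; inactive = IC50 above 10 µM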
Numbers stand for hits; - = inactive; . = not tested or not shown. Shown are actives, neighbours in structure and some others; about 3.3% of the full set was active somewhere.

SMILES	PfM18AAP inh-1	NRP1-CendR mod	Hep lipid drop	Arr AP2 block	HTR2A ag	HGIII-sPLA2 inh	PfM18AAP inh-2	CTSL1 counter	hGIII sPLA2 conf	BODIPY interf	others
Cc1nn(C)c(-c2n[nH]c(=S)n2-c2ccccc2)c1Cl	32.2	-	-	-	-	25.8	-	-	24.0	-
Cc1nn(C)cc1-c1n[nH]c(=S)n1-c1ccc(F)cc1	35.3	-	-	-	-	29.1	-	-	-	-
COCCCNC(=S)NNC(=S)NCCCOC	32.3	-	-	-	-	21.6	-	-	-	-
CNC(=S)NNC(=O)c1c(C)nc2cc(C)ccn12	47.4	-	-	-	-	19.2	-	-	-	-
O=C(NC(=S)Nn1cnnc1)c1cccc(Br)c1	69.1	-	-	-	-	21.9	87.3	-	-	-
Oc1ccc(/C=N/N(Cc2ccccc2)c2ccccc2)c(O)c1O	49.6	-	-	-	-	20.4	-	-	30.2	7.4
Cc1ccc(F)cc1-c1cc(C(=O)NCc2cc(C(F)(F)F)cc(C(F)(F)F)c2)[nH]n1	.	-	.	.	-	-	.	.	.	.
Cc1cccc2sc(NNC(=O)C3=COCCO3)nc12	43.0	-	-	-	16.8	20.7	-	-	23.5	-	MOR ag counter=-;HTR2A ag conf=-
O=C(COC(=O)c1cccc(Cl)c1)NCc1ccccc1	.	-	.	-	-	-	.	.	.	.
S=c1[nH]c(-c2ccccc2)cn1/N=C/c1cccs1	47.4	-	-	-	-	24.3	39.4	-	37.5	11.6
O=C(NNc1nc2cc3c(cc2s1)OCO3)c1ccc(F)cc1	42.1	-	-	-	-	23.2	-	-	37.7	-	535nm interf DR=-
CCOC(=O)C(=C1Nc2ccccc2N1)n1c(-c2cccnc2)nc2ccccc21	.	-	.	.	-	-	.	.	.	.
COc1ccc(C(=O)N/N=C(\C)CC(=O)Nc2ccc3ccccc3c2)c(OC)c1	-	-	-	-	-	-	.	.	.	.
COc1ccccc1CNC(=O)COC(=O)c1n[nH]c2ccccc12	-	-	-	-	-	-	.	.	.	.
NC1=C(Br)C(=O)c2ccccc2C1=O	-	-	-	-	-	-	.	.	.	.
CCOC(=O)c1cc(OCC)c2c(ccc3cc(OC)ccc32)n1	.	-	.	.	-	-	.	.	.	.
F[B-](F)(F)c1cc2cc(Br)ccc2s1	.	-	.	-	-	.	.	.	.	.
Cc1cc(C)c2nc(NNC(=O)c3ccc(S(=O)(=O)N4CCc5ccccc5C4)cc3)sc2c1	35.9	-	-	-	-	49.6	-	-	35.6	-
Cc1ccc2c(c1)[nH]c1c(N3CCN(Cc4ccccc4)CC3)ncnc12	-	-	.	-	-	-	.	.	.	.
COC(=O)C1CN(Cc2ccccc2)CCS(=O)(=O)N1Cc1cn(Cc2ccccc2Br)nn1 (stereo not given)	.	.	.	.	.	-	.	.	.	.
COc1ccccc1Cc1c(-c2cccc(Cl)c2)nc2ccc(C)cn12	.	-	.	.	-	-	.	.	.	.
CCn1c(C)nc2cc(C(=O)NNC(=S)Nc3ccc(C)cc3)ccc21	39.8	-	-	-	-	19.9	-	-	27.4	-
CCCCn1c(-c2csc3c2CCC(C)C3)n[nH]c1=S (stereo not given)	-	-	.	-	-	-	.	.	.	.
CC(C)(C)c1ccc(O)c(N=Cc2cc(Br)ccc2O)c1	55.9	-	-	-	49.4	-	88.4	-	.	.	MOR ag counter=-;HTR2A ag conf=-
Cc1cc(C(=O)Nc2ccc(F)cc2F)on1	-	-	-	-	-	-	.	.	.	.
SMILES	PfM18AAP inh-1	NRP1-CendR mod	Hep lipid drop	Arr AP2 block	HTR2A ag	HGIII-sPLA2 inh	PfM18AAP inh-2	CTSL1 counter	hGIII sPLA2 conf	BODIPY interf	others
CCOC(=O)[C@@H]1[C@H]2COc3ccccc3[C@H]2N2C(=O)N(c3ccc(C(F)(F)F)cc3)C(=O)[C@]12C	-	-	-	-	-	-	.	.	.	.
CC1(C(=O)NS(=O)(=O)C2CC2)CCCN(C(=O)c2ccccc2)C1 (stereo not given)	.	-	.	.	-	-	.	.	.	.
COC(=O)C1=C(C)N(Cc2cccc(C(F)(F)F)c2)C(=NCc2cc(OC)c(OC)c(OC)c2)NC1c1ccccc1 (stereo not given)	.	.	.	.	.	-	.	.	.	.
O=c1c2ccccc2nc(/C=C/c2cc(Br)ccc2O)n1CCO	.	-	.	-	-	-	.	.	.	.
O=C(NC(=S)NNC(=O)c1ccccc1O)c1ccco1	33.0	-	-	-	-	27.6	30.2	-	-	-
CN(C)S(=O)(=O)c1ccc(N2CCCC2)c(C(=O)NCC2CCCCC2)c1	-	-	-	-	-	-	.	.	.	.
O=C(NNC(=S)Nc1ccccc1)NNC(=S)Nc1ccccc1	38.8	-	-	-	-	34.2	59.9	-	28.6	-	535nm interf DR=-
COc1ccc(-n2cc(-c3ccccc3)[nH]c2=S)cc1	44.1	-	-	-	-	19.3	32.8	-	40.6	-	535nm interf DR=-
COc1ccc2nc(SCC(=O)N3CC(=O)Nc4ccccc43)c(C#N)cc2c1	-	-	-	-	-	-	.	.	.	.
CCOC(=O)N1CCN(C(=O)C[C@H]2C[C@@]3(C(=O)OC)C(=C[C@H](C(C)(C)C)O[C@@H]3C)N(Cc3ccco3)C2=O)CC1	.	.	.	.	.	-	.	.	.	.
N#Cc1c(Cl)nsc1NN	39.1	-	-	-	-	19.6	29.2	-	-	13.7
CCCC[n+]1c2ccccc2cc2ccccc21	37.6	-	-	-	-	39.8	-	-	52.2	-	535nm interf DR=-
CCN=c1scc(C)n1/N=C/c1ccc(O)c(O)c1O	46.0	-	.	-	-	21.8	-	-	24.1	-
Cc1cccc(OCCCn2ccnc2)c1	-	-	-	-	-	-	.	.	.	.
Cc1cccc(-n2cc(-c3ccccc3)[nH]c2=S)c1	39.5	-	.	-	-	20.3	-	-	31.2	-
COc1ccc(NC(=O)NNC(=O)c2ccc3ccccc3c2O)c(OC)c1	35.6	-	-	-	-	31.6	-	-	34.0	-	535nm interf DR=-
